Measured values: ChEMBL document CHEMBL3853327 (J Med Chem, 2016)

Assays:
[1] = tested on: Human immunodeficiency virus 1; test: Antiviral activity against HIV1 3B harboring reverse transcriptase Y181C mutant infected in human MT4 cells assessed as protection against virus induced cytotoxicity after 5 days by MTT assay; type: functional, cell-based; details: Human immunodeficiency virus 1, 3B, MT4, 120 h
How it was run: (§1)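 MTT cytopathicity assay in MT-4 cells (6 × 10^5 cells/mL). Compounds serially diluted 5-fold in triplicate wells, run in parallel on infected and mock-infected cells. Virus added at 100−300 CCID50 per well. Viability read spectrophotometrically at 540 and 690 nm after 5 days, using the median OD of three wells.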

[2] = tested on: Human immunodeficiency virus 1; test: Antiviral activity against HIV1 3B harboring reverse transcriptase K103N mutant infected in human MT4 cells assessed as protection against virus induced cytotoxicity after 5 days by MTT assay; type: functional, cell-based; details: Human immunodeficiency virus 1, 3B, MT4, 120 h
How it was run: (§2)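 MTT cytopathicity assay in MT-4 cells (6 × 10^5 cells/mL). Compounds serially diluted 5-fold in triplicate wells, run in parallel on infected and mock-infected cells. Virus added at 100−300 CCID50 per well. Viability read spectrophotometrically at 540 and 690 nm after 5 days, using the median OD of three wells. EC50 is the concentration giving 50% protection from viral cytopathogenicity.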

[3] = Selectivity index, ratio of CC50 for human mock-infected MT4 cells to EC50 for wild type HIV1 3B harboring reverse transcriptase infected in human MT4 cells; type: toxicity, cell-based; details: MT4 cells (mock-infected for CC50, HIV-1 infected for EC50)
How it was run: (§3)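 Selectivity index is CC50/EC50. CC50 is the concentration that reduces OD540 of mock-infected MT-4 cells by 50% in the 5-day MTT assay. EC50 is the 50% protection from virus-induced cytopathicity, measured in parallel on infected wells.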

[4] = Selectivity index, ratio of CC50 for human mock-infected MT4 cells to EC50 for HIV1 3B harboring reverse transcriptase K103N mutant infected in human MT4 cells; type: toxicity, cell-based; details: MT4 cells (mock-infected for CC50, HIV-1 infected for EC50); how it was run: as §3
[5] = Selectivity index, ratio of CC50 for human mock-infected MT4 cells to EC50 for HIV1 RES056 harboring reverse transcriptase K103N/Y181C double mutant infected in human MT4 cells; type: toxicity, cell-based; details: MT4 cells (mock-infected for CC50, HIV-1 infected for EC50); how it was run: as §3
[6] = Selectivity index, ratio of CC50 for human mock-infected MT4 cells to EC50 for HIV1 3B harboring reverse transcriptase L100I mutant infected in human MT4 cells; type: toxicity, cell-based; details: MT4 cells (mock-infected for CC50, HIV-1 infected for EC50); how it was run: as §3
[7] = Antiviral activity against HIV2 ROD harboring reverse transcriptase infected in human MT4 cells assessed as protection against virus induced cytotoxicity after 5 days by MTT assay; type: functional, cell-based, Human immunodeficiency virus type 2 (ISOLATE ROD); details: Human immunodeficiency virus 2, MT4, 120 h; how it was run: as §2
[8] = tested on: Human immunodeficiency virus 1; test: Antiviral activity against HIV1 3B harboring reverse transcriptase E138K mutant infected in human MT4 cells assessed as protection against virus induced cytotoxicity after 5 days by MTT assay; type: functional, cell-based; details: Human immunodeficiency virus 1, 3B, MT4, 120 h; how it was run: as §2
[9] = tested on: Human immunodeficiency virus 1; test: Antiviral activity against HIV1 3B harboring reverse transcriptase Y188L mutant infected in human MT4 cells assessed as protection against virus induced cytotoxicity after 5 days by MTT assay; type: functional, cell-based; details: Human immunodeficiency virus 1, 3B, MT4, 120 h; how it was run: as §2
[10] = Selectivity index, ratio of CC50 for human mock-infected MT4 cells to EC50 for HIV1 3B harboring reverse transcriptase Y181C mutant infected in human MT4 cells; type: toxicity, cell-based; details: MT4 cells (mock-infected for CC50, HIV-1 infected for EC50); how it was run: as §3
[11] = tested on: Human immunodeficiency virus 1; test: Antiviral activity against HIV1 3B harboring reverse transcriptase F227L/V106A double mutant infected in human MT4 cells assessed as protection against virus induced cytotoxicity after 5 days by MTT assay; type: functional, cell-based; details: Human immunodeficiency virus 1, 3B, MT4, 120 h; how it was run: as §2
[12] = tested on: Human immunodeficiency virus 1; test: Antiviral activity against HIV1 3B harboring reverse transcriptase L100I mutant infected in human MT4 cells assessed as protection against virus induced cytotoxicity after 5 days by MTT assay; type: functional, cell-based; details: Human immunodeficiency virus 1, 3B, MT4, 120 h; how it was run: as §2
[13] = Cytotoxicity against human mock-infected MT4 cells assessed as reduction in cell viability after 5 days by MTT assay; type: toxicity, cell-based
How it was run: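 Mock-infected MT-4 cells (6 × 10^5 cells/mL at seeding) with serial 5-fold compound dilutions in triplicate wells. Viability read by MTT after 5 days, absorbance at 540 and 690 nm, median OD of three wells. CC50 is the concentration reducing OD540 of mock-infected cells by 50%.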

[14] = Selectivity index, ratio of CC50 for human mock-infected MT4 cells to EC50 for HIV1 3B harboring reverse transcriptase E138K mutant infected in human MT4 cells; type: toxicity, cell-based; details: MT4 cells (mock-infected for CC50, HIV-1 infected for EC50); how it was run: as §3
[15] = tested on: Human immunodeficiency virus 1; test: Antiviral activity against wild type HIV1 3B harboring reverse transcriptase infected in human MT4 cells assessed as protection against virus induced cytotoxicity after 5 days by MTT assay; type: functional, cell-based; details: Human immunodeficiency virus 1, 3B, MT4, 120 h; how it was run: as §1
[16] = Selectivity index, ratio of CC50 for human mock-infected MT4 cells to EC50 for HIV1 3B harboring reverse transcriptase F227L/V106A double mutant infected in human MT4 cells; type: toxicity, cell-based; details: MT4 cells (mock-infected for CC50, HIV-1 infected for EC50); how it was run: as §3
[17] = Selectivity index, ratio of CC50 for human mock-infected MT4 cells to EC50 for HIV1 3B harboring reverse transcriptase Y188L mutant infected in human MT4 cells; type: toxicity, cell-based; details: MT4 cells (mock-infected for CC50, HIV-1 infected for EC50); how it was run: as §3

Row | SMILES | EC50 [1] [nM] | EC50 [2] [nM] | selectivity ratio [3] | selectivity ratio [4] | selectivity ratio [5] | selectivity ratio [6] | EC50 [7] [nM] | EC50 [8] [nM] | EC50 [9] [nM] | selectivity ratio [10] | EC50 [11] [nM] | EC50 [12] [nM] | CC50 at 120 h [13] [nM] | selectivity ratio [14] | EC50 [15] [nM] | selectivity ratio [16] | selectivity ratio [17]
1 | Cc1cc(C#N)cc(C)c1Oc1nc(NC2CCN(Cc3cccc(S(N)(=O)=O)c3)CC2)nc2ccsc12 | 20.9 | ≤ 7.6 | > 96000 | > 30100 | > 120 | > 8030 | > 228000 | 6.5 | 12.8 | > 10900 | 8.5 | 28.4 | > 228000 | > 35200 | 2.4 | > 26700 | > 17800
2 | CC(=O)NS(=O)(=O)c1ccc(CN2CCC(Nc3nc(Oc4c(C)cc(C#N)cc4C)c4sccc4n3)CC2)cc1 | 28.8 | 8.2 | > 576 | > 369 | 20 | > 145 | > 3030 | 8.8 | 13.6 | > 104 | 8.8 | 20.8 | > 3030 | > 340 | 5.2 | > 340 | > 222
3 | Cc1cc(C#N)cc(C)c1Oc1nc(NC2CCN(Cc3cccc(C(N)=O)c3)CC2)nc2ccsc12 | 49.5 | 10.3 | > 19200 | > 4710 | 1 | > 975 | > 48800 | 13.8 | 58.3 | > 984 | 130 | 50 | > 48800 | > 3510 | 2.5 | > 374 | > 836
4 | Cc1cc(C)c(Oc2nc(NC3CCN(Cc4ccc(S(N)(=O)=O)cc4)CC3)nc3ccsc23)c(C)c1 | 4840 | 4940 |  | 3 | < 1 | 4 | > 16500 | 5500 | 8470 | 3 | 4550 | 4520 | 16500 | 3 | 3550 | 4 | 2
5 | Cc1cc(C)c(Oc2nc(NC3CCN(Cc4ccc(C(N)=O)cc4)CC3)nc3ccsc23)c(C)c1 | 42.7 | 8.7 | 896 | 671 | 18 | 60 | > 5810 | 21.9 | 42.6 | 135 | 107 | 96.1 | 5810 | 265 | 6.5 | 54 | 136
6 | Nc1ccn([C@@H]2CS[C@H](CO)O2)c(=O)n1 [LAMIVUDINE] |  |  | > 39 |  |  |  | 8790 |  |  |  |  |  | > 87200 |  |  |  | 
7 | Cc1cc(C)c(Oc2nc(NC3CCN(Cc4cccc(C(N)=O)c4)CC3)nc3ccsc23)c(C)c1 | 183 | 93.8 | 531 | 81 | 1 | 19 | > 7640 | 51 | 234 | 41 | 852 | 399 | 7640 | 149 | 14.4 | 9 | 32
8 | Cc1cc(C)c(Oc2nc(NC3CCN(Cc4ccc([N+](=O)[O-])cc4)CC3)nc3ccsc23)c(C)c1 | 200 | 53.4 | 201 | 120 | < 1 | < 1 | > 6390 | 126 | 262 | 32 | > 6390 | > 6390 | 6390 | 51 | 31.8 | < 1 | 24
9 | CCOC(=O)c1ccc(CN2CCC(Nc3nc(Oc4c(C)cc(C#N)cc4C)c4sccc4n3)CC2)cc1 | 3710 | 511 | ≥ 1440 | > 446 | 1 | > 20 | > 231000 | 1020 | 4670 | > 62 | 12800 | 11300 | ≥ 231000 | > 227 | 161 | > 20 | > 49
10 | Cc1cc(C#N)cc(C)c1Oc1nc(NC2CCN(Cc3ccc(F)cc3F)CC2)nc2ccsc12 |  |  | 185 |  | < 1 |  | > 4080 |  |  |  |  |  | 4080 |  | 22 |  | 
